Results: ChEMBL document CHEMBL4689842, “EUbOPEN Chemogenomics Library wave 1” (2021)

Test system: HEK-293T
Assay: Multiplex assay against HEK293T;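 as to Population Tubulin-Different-Phenotype (%): share of the cells with healthy nuclei that show this phenotype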
Assay type: toxicity, cell-based
Conditions: human
Summary of the method: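 Live cells were stained at seeding with Hoechst33342, BioTracker Green Microtubule Cytoskeleton Dye, MitoTracker Red and Annexin V Alexa Fluor 680. Following compound addition, they were imaged on a CQ1 microscope at 37°C and 5% CO2 and gated by CellPathfinder machine learning into Hoechst high-intensity objects or normal cells, with normal cells split into healthy, pyknosed or fragmented nuclei and pyknosed cells into mitotic or apoptotic. Tubulin, mitochondrial-mass and membrane-permeability phenotypes are per cents of healthy-nucleus cells.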

[1] = 12 h, 1 µM, compound concentration 1 uM, replicate 1
[2] = 12 h, 1 µM, compound concentration 1 uM, replicate 2
[3] = 12 h, 10 µM, compound concentration 10 uM, replicate 1
[4] = 12 h, 10 µM, compound concentration 10 uM, replicate 2
[5] = 24 h, 1 µM, compound concentration 1 uM, replicate 1
[6] = 24 h, 1 µM, compound concentration 1 uM, replicate 2
[7] = 24 h, 10 µM, compound concentration 10 uM, replicate 1
[8] = 24 h, 10 µM, compound concentration 10 uM, replicate 2
[9] = 48 h, 1 µM, compound concentration 1 uM, replicate 1
[10] = 48 h, 1 µM, compound concentration 1 uM, replicate 2
[11] = 48 h, 10 µM, compound concentration 10 uM, replicate 1
[12] = 48 h, 10 µM, compound concentration 10 uM, replicate 2

In the case of Cc1c(-c2ccc(O)cc2)n(Cc2ccc(OCCN3CCCCCC3)cc2)c2ccc(O)cc12 [BAZEDOXIFENE], the “Population Apoptotic (%)” value [1] is reported as 40%, the “Population Fragmented Nuclei (%)” value [1] is reported as 15% and the “Population Healthy Nuclei (%)” value [1] is reported as 32%. For the same compound, the “Population Hoechst High Intensity Objects (%)” value [1] was 16%, the “Population Membrane Permeable-Phenotype (%)” value [1] was 0% and the “Population Mitochondria Different-Phenotype (%)” value [1] was 93%. For the same compound, the “Population Mitotic Cells (%)” value [1] was 59%, the “Population Normal (%)” value [1] was 83% and the “Population Pyknosed Nuclei (%)” value [1] was 52%. For the same compound, the “Population Tubulin-Different-Phenotype (%)” value [1] was 77%, the “Population Apoptotic (%)” value [2] was 12% and the “Population Fragmented Nuclei (%)” value [2] was 10%. For the same compound, the “Population Healthy Nuclei (%)” value [2] was 43%, the “Population Hoechst High Intensity Objects (%)” value [2] was 6% and the “Population Membrane Permeable-Phenotype (%)” value [2] was 11%. The “Population Mitochondria Different-Phenotype (%)” value [2] was 36%, the “Population Mitotic Cells (%)” value [2] was 87% and the “Population Normal (%)” value [2] was 93%. The “Population Pyknosed Nuclei (%)” value [2] was 46%, the “Population Tubulin-Different-Phenotype (%)” value [2] was 38% and the “Total Cell Count” value [2] was 168. For the same compound, the “Population Fragmented Nuclei (%)” value [3] was 14%, the “Population Healthy Nuclei (%)” value [3] was 8% and the “Population Hoechst High Intensity Objects (%)” value [3] was 21%. For the same compound, the “Population Membrane Permeable-Phenotype (%)” value [3] was 0%, the “Population Mitochondria Different-Phenotype (%)” value [3] was 90% and the “Population Normal (%)” value [3] was 78%. For the same compound, the “Population Pyknosed Nuclei (%)” value [3] was 77%, the “Population Tubulin-Different-Phenotype (%)” value [3] was 72% and the “Total Cell Count” value [3] was 161. The “Population Apoptotic (%)” value [4] was 88%, the “Population Fragmented Nuclei (%)” value [4] was 9% and the “Population Healthy Nuclei (%)” value [4] was 7%. For the same compound, the “Population Hoechst High Intensity Objects (%)” value [4] was 10%, the “Population Membrane Permeable-Phenotype (%)” value [4] was 10% and the “Population Mitochondria Different-Phenotype (%)” value [4] was 100%. The “Population Mitotic Cells (%)” value [4] was 11%, the “Population Normal (%)” value [4] was 89% and the “Population Pyknosed Nuclei (%)” value [4] was 83%. The “Population Tubulin-Different-Phenotype (%)” value [4] was 100%, the “Total Cell Count” value [4] was 159 and the “Population Apoptotic (%)” value [5] was 44%. For the same compound, the “Population Fragmented Nuclei (%)” value [5] was 13%, the “Population Healthy Nuclei (%)” value [5] was 45% and the “Population Hoechst High Intensity Objects (%)” value [5] was 13%. The “Population Membrane Permeable-Phenotype (%)” value [5] was 5%, the “Population Mitochondria Different-Phenotype (%)” value [5] was 84% and the “Population Mitotic Cells (%)” value [5] was 55%. The “Population Normal (%)” value [5] was 86%, the “Population Pyknosed Nuclei (%)” value [5] was 40% and the “Population Tubulin-Different-Phenotype (%)” value [5] was 54%. For the same compound, the “Total Cell Count” value [5] was 180, the “Population Apoptotic (%)” value [6] was 18% and the “Population Fragmented Nuclei (%)” value [6] was 8%. The “Population Healthy Nuclei (%)” value [6] was 50%, the “Population Hoechst High Intensity Objects (%)” value [6] was 8% and the “Population Membrane Permeable-Phenotype (%)” value [6] was 9%. The “Population Mitochondria Different-Phenotype (%)” value [6] was 40%, the “Population Mitotic Cells (%)” value [6] was 81% and the “Population Normal (%)” value [6] was 91%. For the same compound, the “Population Tubulin-Different-Phenotype (%)” value [6] was 53%, the “Total Cell Count” value [6] was 207 and the “Population Apoptotic (%)” value [7] was 96%. For the same compound, the “Population Fragmented Nuclei (%)” value [7] was 13%, the “Population Healthy Nuclei (%)” value [7] was 9% and the “Population Hoechst High Intensity Objects (%)” value [7] was 21%. The “Population Membrane Permeable-Phenotype (%)” value [7] was 0%, the “Population Mitochondria Different-Phenotype (%)” value [7] was 100% and the “Population Mitotic Cells (%)” value [7] was 3%. The “Population Normal (%)” value [7] was 78%, the “Population Pyknosed Nuclei (%)” value [7] was 76% and the “Population Tubulin-Different-Phenotype (%)” value [7] was 92%. For the same compound, the “Total Cell Count” value [7] was 175, the “Population Apoptotic (%)” value [8] was 90% and the “Population Fragmented Nuclei (%)” value [8] was 9%. For the same compound, the “Population Healthy Nuclei (%)” value [8] was 5%, the “Population Hoechst High Intensity Objects (%)” value [8] was 8% and the “Population Membrane Permeable-Phenotype (%)” value [8] was 33%. For the same compound, the “Population Mitochondria Different-Phenotype (%)” value [8] was 88%, the “Population Mitotic Cells (%)” value [8] was 10% and the “Population Normal (%)” value [8] was 91%. The “Population Pyknosed Nuclei (%)” value [8] was 84%, the “Population Tubulin-Different-Phenotype (%)” value [8] was 88% and the “Total Cell Count” value [8] was 168. For the same compound, the “Population Apoptotic (%)” value [9] was 39%, the “Population Fragmented Nuclei (%)” value [9] was 14% and the “Population Healthy Nuclei (%)” value [9] was 69%. For the same compound, the “Population Hoechst High Intensity Objects (%)” value [9] was 9%, the “Population Membrane Permeable-Phenotype (%)” value [9] was 3% and the “Population Mitochondria Different-Phenotype (%)” value [9] was 41%. For the same compound, the “Population Mitotic Cells (%)” value [9] was 60%, the “Population Normal (%)” value [9] was 90% and the “Population Pyknosed Nuclei (%)” value [9] was 16%. The “Population Tubulin-Different-Phenotype (%)” value [9] was 40%, the “Total Cell Count” value [9] was 275 and the “Population Apoptotic (%)” value [10] was 12%. For the same compound, the “Population Fragmented Nuclei (%)” value [10] was 3%, the “Population Healthy Nuclei (%)” value [10] was 75% and the “Population Hoechst High Intensity Objects (%)” value [10] was 2%. For the same compound, the “Population Membrane Permeable-Phenotype (%)” value [10] was 4%, the “Population Mitochondria Different-Phenotype (%)” value [10] was 19% and the “Population Mitotic Cells (%)” value [10] was 87%. For the same compound, the “Population Normal (%)” value [10] was 97%, the “Population Pyknosed Nuclei (%)” value [10] was 21% and the “Population Tubulin-Different-Phenotype (%)” value [10] was 32%. The “Total Cell Count” value [10] was 314, the “Population Apoptotic (%)” value [11] was 91% and the “Population Fragmented Nuclei (%)” value [11] was 22%. For the same compound, the “Population Healthy Nuclei (%)” value [11] was 1%, the “Population Hoechst High Intensity Objects (%)” value [11] was 23% and the “Population Membrane Permeable-Phenotype (%)” value [11] was 0%. For the same compound, the “Population Mitochondria Different-Phenotype (%)” value [11] was 100%, the “Population Mitotic Cells (%)” value [11] was 8% and the “Population Normal (%)” value [11] was 76%. The “Population Pyknosed Nuclei (%)” value [11] was 75%, the “Population Tubulin-Different-Phenotype (%)” value [11] was 50% and the “Total Cell Count” value [11] was 178. The “Population Apoptotic (%)” value [12] was 95%, the “Population Fragmented Nuclei (%)” value [12] was 20% and the “Population Healthy Nuclei (%)” value [12] was 6%. The “Population Hoechst High Intensity Objects (%)” value [12] was 9%, the “Population Membrane Permeable-Phenotype (%)” value [12] was 20% and the “Population Mitochondria Different-Phenotype (%)” value [12] was 90%. The “Population Mitotic Cells (%)” value [12] was 4%, the “Population Normal (%)” value [12] was 90% and the “Population Pyknosed Nuclei (%)” value [12] was 72%. For the same compound, the “Population Tubulin-Different-Phenotype (%)” value [12] was 90% and the “Total Cell Count” value [12] was 163.
